“Also recorded” adds a separate entry of the source. Ends that are not written are not given here.
Assays:
HSV-1 (F strain) = experiment: Post-entry inhibition assay; type: cell-based; conditions: time of addition experiment, peptide added to cells at 5 μg/mL after HSV-1 infection
Vero cells [1] = experiment: MTT cytotoxicity assay; type: cell-based, African green monkey; conditions: 48 h incubation, 0 to 200 μg/mL
In short: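 Vero cells were grown in MEM with 10% FBS at 37 ℃ and 5% CO2, seeded and cultured for 24 h. Medium was then replaced with fresh medium holding peptide at 0–200 μg/mL for 48 h at 37 ℃. MTT stock (5 mg/mL in PBS) was added for 4 h. Formazan was dissolved in DMSO for 10 min at room temperature and absorbance read at 570 nm.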

Vero cells [2] = experiment: Cellular uptake and localization of FITC-labeled peptides; type: cell-based, African green monkey; conditions: N-terminus FITC-labeled peptide, 10 μg/mL, 24 h at 37 ℃; confocal microscopy and flow cytometry (average FITC intensity)

LWHHIWHFVHHLI-NH2 [Eval418-FH5]
inhibitory rate of plaque formation when added after HSV-1 infection (HSV-1 (F strain)): 29.72% | CC50 (50% cytotoxicity concentration) (Vero cells [1]): 106.68 µg/mL | cellular uptake in Vero cells (Vero cells [2]): significant cellular uptake; also recorded: considerable cellular uptake

— article PMC5743469 (Theranostics, 2018)
